From ChEMBL document CHEMBL1275449, “Potent in vitro antifungal activities of naturally occurring acetylenic acids” (Antimicrob Agents Chemother, 2008)
≈ marks a conversion by molar mass, not a printed value.

Tests used:
Trichophyton rubrum [1] = test: Antifungal activity against Trichophyton rubrum ATCC 10218 by CLSI method; type: functional, organism-based
How it was run: (§1)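 Growth scraped from 1- to 6-week-old potato dextrose slants and filtered through Miracloth. Diluted in 5% Alamar blue-RPMI 1640 (MOPS pH 7.0) to 2.7 × 10⁴ CFU/ml. Eleven twofold dilutions in duplicate. Fluorescence at 544 nm excitation/590 nm emission read before and after 35°C, 5 days. IC50 fitted from percent growth. MIC taken as no detectable growth; MFC from clear or blue wells plated on PD agar.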

Trichophyton rubrum [2] = test: Antifungal activity against Trichophyton rubrum ATCC MYA-4438 by CLSI method; type: functional, organism-based; how it was run: as §1
[3] = test system: Trichophyton mentagrophytes; test: Antifungal activity against Trichophyton mentagrophytes ATCC 9533 by CLSI method; type: functional, organism-based; how it was run: as §1
[4] = test system: Trichophyton mentagrophytes; test: Antifungal activity against Trichophyton mentagrophytes ATCC MYA-4439 by CLSI method; type: functional, organism-based; how it was run: as §1
Cryptococcus neoformans [5] = test: Antifungal activity against Cryptococcus neoformans ATCC 66031 after 72 hrs by CLSI method; type: functional, organism-based; conditions: ATCC 66031, 72 h
How it was run: (§2)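 SD broth replaced RPMI because growth in RPMI was poor; other CLSI conditions were kept. Inoculum was 1.5 × 10³ CFU/ml from colonies on SD agar, checked by plating. Twofold serial dilutions (11 concentrations) in 20% DMSO-saline were tested in duplicate. OD530 was read before and after incubation at 35°C for 72 h. Percent growth gave IC50; the MIC is the lowest concentration with no detectable growth.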

Cryptococcus neoformans [6] = test: Antifungal activity against Cryptococcus neoformans ATCC 90113 after 72 hrs by CLSI method; type: functional, organism-based; conditions: ATCC 90113, 72 h; how it was run: as §2
Candida tropicalis = test: Antifungal activity against Candida tropicalis ATCC 750 after 48 hrs by CLSI method; type: functional, organism-based; conditions: ATCC 750, 48 h
How it was run: (§3)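 Yeast suspensions made from 3-5 colonies off 24-72 h SD agar plates in saline. They were diluted by OD630 standard curve in RPMI 1640 (0.2% dextrose, 0.03% glutamine, 0.165 M MOPS, pH 7.0) to 1.5 × 10³ CFU/ml. Twofold dilutions (11 concentrations, 20% DMSO-saline) run in duplicate. OD530 read before and after 35°C, 48 h. Line values are top test concentrations; no-growth endpoints give MIC/MFC.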

Candida parapsilosis = test: Antifungal activity against Candida parapsilosis ATCC 22019 after 48 hrs by CLSI method; type: functional, organism-based; conditions: Lodderomyces parapsilosis, ATCC 22019, 48 h; how it was run: as §3
Pichia kudriavzevii = test: Antifungal activity against Candida krusei ATCC 6258 after 48 hrs by CLSI method; type: functional, organism-based; conditions: ATCC 6258, 48 h
How it was run: (§4)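 Candida inocula came from 24–72-h SD agar colonies suspended in saline. They were diluted by OD630 standard curve into RPMI 1640 (0.2% dextrose, 0.03% glutamine, 0.165 M MOPS, pH 7.0) to 1.5 × 10³ CFU/ml. Compounds were run as 11 twofold dilutions in 20% DMSO-saline, in duplicate, at 35°C for 48 h, with OD530 read before and after. Percent growth at the top concentration, IC50, MIC, and MFC (SD agar plating) were derived.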

Nakaseomyces glabratus = test: Antifungal activity against Candida glabrata ATCC 90030 after 48 hrs by CLSI methodCandida glabrata; type: functional, organism-based; conditions: ATCC 90030, 48 h; how it was run: as §4
Candida albicans [7] = test: Antifungal activity against Fluconazole resistant Candida albicans clinical isolate 17 after 48 hrs by CLSI method; type: functional, organism-based
How it was run: (§5)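 CLSI broth microdilution. Colonies from 24–72 h SD agar suspended in saline and sized by OD630 standard curve. Inoculum 1.5 × 10³ CFU/ml (final) in RPMI 1640 (0.2% dextrose, 0.03% glutamine, 0.165 M MOPS, pH 7.0). Twofold dilutions (11 levels) from 20% DMSO-saline, in duplicate. 35°C for 48 h, OD530 read before and after. IC50 fitted from % growth. MIC: no detectable growth. MFC: subculture onto SD agar.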

Candida albicans [8] = test: Antifungal activity against Fluconazole resistant Candida albicans clinical isolate 1 after 48 hrs by CLSI method; type: functional, organism-based; how it was run: as §5
Candida albicans [9] = test: Antifungal activity against Candida albicans ATCC 200955 after 48 hrs by CLSI method; type: functional, organism-based; conditions: ATCC 200955, 48 h; how it was run: as §5
Candida albicans [10] = test: Antifungal activity against Candida albicans ATCC 90028 after 48 hrs by CLSI method; type: functional, organism-based; conditions: ATCC 90028, 48 h; how it was run: as §5
Candida albicans [11] = test: Antifungal activity against Candida albicans ATCC 32354 after 48 hrs by CLSI method; type: functional, organism-based; conditions: ATCC 32354, 48 h; how it was run: as §5
Candida albicans [12] = test: Antifungal activity against Candida albicans ATCC 14053 after 48 hrs by CLSI method; type: functional, organism-based; conditions: ATCC 14053, 48 h; how it was run: as §5
Candida albicans [13] = test: Antifungal activity against Candida albicans ATCC 60193 after 48 hrs by CLSI method; type: functional, organism-based; conditions: ATCC 60193, 48 h; how it was run: as §5
Aspergillus niger = test: Antifungal activity against Aspergillus niger ATCC 16404 after 48 h by CLSI method; conditions: ATCC 16404, 48 h
Aspergillus flavus = test: Antifungal activity against Aspergillus flavus ATCC 204304 after 48 h by CLSI method; conditions: ATCC 204304, 48 h
Aspergillus fumigatus [14] = test: Antifungal activity against Aspergillus fumigatus ATCC 90906 after 48 h by CLSI method; conditions: ATCC 90906, 48 h
Aspergillus fumigatus [15] = test: Antifungal activity against Aspergillus fumigatus ATCC 204305 after 48 h by CLSI method; conditions: ATCC 204305, 48 h
SK-MEL = test: Cytotoxicity against human SK-MEL cells up to 32 uM by neutral red method; type: cell-based
How it was run: (§6)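 Neutral red uptake cytotoxicity, top concentration 32 μM.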

KB = test: Cytotoxicity against human KB cells up to 32 uM by neutral red method; type: cell-based; how it was run: as §6
BT-549 = test: Cytotoxicity against human BT549 cells up to 32 uM by neutral red method; type: cell-based; how it was run: as §6
SK-OV-3 = test: Cytotoxicity against human SKOV3 cells up to 32 uM by neutral red method; type: cell-based; how it was run: as §6
Vero = test: Cytotoxicity against African green monkey Vero cells up to 32 uM by neutral red method; type: cell-based; conditions: chlorocebus sabaeus; how it was run: as §6
LLC-PK1 = test: Cytotoxicity against pig LLC-PK1 cells up to 32 uM by neutral red method; type: cell-based, Sus scrofa; how it was run: as §6

## CC(=O)N1CCN(c2ccc(OCC3COC(Cn4ccnc4)(c4ccc(Cl)cc4Cl)O3)cc2)CC1 (stereo not drawn) [KETOCONAZOLE]
Trichophyton rubrum [1]
  IC50: 20 nM
  MIC: 0.04 µM (≈ 0.0213 µg/mL)
Trichophyton rubrum [2]
  IC50: 10 nM
  MIC: 0.08 µM (≈ 0.0425 µg/mL)
[3]
  IC50: 200 nM
  MIC: 0.4 µM (≈ 0.213 µg/mL)
[4]
  IC50: 100 nM
  MIC: 0.7 µM (≈ 0.372 µg/mL)
Cryptococcus neoformans [5]
  IC50: 20 nM
  MFC: 0.59 µM (≈ 0.314 µg/mL)
  MIC: 0.15 µM (≈ 0.0797 µg/mL)
Cryptococcus neoformans [6]
  IC50: 100 nM
  MFC: 1.2 µM (≈ 0.638 µg/mL)
  MIC: 0.3 µM (≈ 0.159 µg/mL)
Candida tropicalis
  IC50: 40 nM
  MIC: 0.19 µM (≈ 0.101 µg/mL)
Candida parapsilosis
  IC50: 40 nM
  MIC: 0.13 µM (≈ 0.0691 µg/mL)
Pichia kudriavzevii
  IC50: 400 nM
  MIC: 1.1 µM (≈ 0.585 µg/mL)
Nakaseomyces glabratus
  IC50: 700 nM
  MIC: 4.7 µM (≈ 2.5 µg/mL)
Candida albicans [7]
  IC50: 300 nM
Candida albicans [8]
  IC50: < 10 nM
  MIC: 0.1 µM (≈ 0.0531 µg/mL)
Candida albicans [9]
  IC50: < 10 nM
  MIC: 0.01 µM (≈ 0.00531 µg/mL)
Candida albicans [10]
  IC50: < 10 nM
  MIC: 0.01 µM (≈ 0.00531 µg/mL)
Candida albicans [11]
  IC50: 10 nM
  MIC: 0.03 µM (≈ 0.0159 µg/mL)
Candida albicans [12]
  IC50: 10 nM
  MIC: 0.02 µM (≈ 0.0106 µg/mL)
Candida albicans [13]
  IC50: 10 nM
  MIC: 0.02 µM (≈ 0.0106 µg/mL)
Aspergillus niger
  IC50: 6000 nM
  MIC: 9.4 µM (≈ 5 µg/mL)
Aspergillus flavus
  IC50: 2800 nM
  MIC: 4.7 µM (≈ 2.5 µg/mL)
Aspergillus fumigatus [14]
  IC50: 3200 nM
  MIC: 7.1 µM (≈ 3.77 µg/mL)
Aspergillus fumigatus [15]
  IC50: 2700 nM
  MIC: 4.7 µM (≈ 2.5 µg/mL)

## CCCCCC#CCC#CCC#CCC#CCCCC(=O)O
Trichophyton rubrum [1]
  IC50: 8400 nM
  MIC: 15.8 µM (≈ 4.68 µg/mL)
Trichophyton rubrum [2]
  IC50: 2900 nM
  MIC: 31.7 µM (≈ 9.4 µg/mL)
[3]
  IC50: 14200 nM
  MIC: 21.1 µM (≈ 6.25 µg/mL)
[4]
  IC50: 6700 nM
  MIC: 31.7 µM (≈ 9.4 µg/mL)
Cryptococcus neoformans [6]
  IC50: > 169000 nM
Candida tropicalis
  IC50: 27700 nM
Candida parapsilosis
  IC50: 5400 nM
  MIC: 63.3 µM (≈ 18.8 µg/mL)
Pichia kudriavzevii
  IC50: > 169000 nM
Candida albicans [7]
  IC50: 3500 nM
  MIC: 42.2 µM (≈ 12.5 µg/mL)
Candida albicans [8]
  IC50: 1700 nM
  MIC: 42.2 µM (≈ 12.5 µg/mL)
Candida albicans [9]
  IC50: 2000 nM
  MFC: 21.1 µM (≈ 6.25 µg/mL)
  MIC: 5.3 µM (≈ 1.57 µg/mL)
Candida albicans [10]
  IC50: 5000 nM
  MIC: 42.2 µM (≈ 12.5 µg/mL)
Candida albicans [11]
  IC50: 4000 nM
  MIC: 31.7 µM (≈ 9.4 µg/mL)
SK-MEL
  Activity: Non-toxic
KB
  Activity: Non-toxic
BT-549
  Activity: Non-toxic
SK-OV-3
  Activity: Non-toxic
Vero
  Activity: Non-toxic
LLC-PK1
  Activity: Non-toxic
Candida albicans [12]
  IC50: 8100 nM
  MIC: 63.3 µM (≈ 18.8 µg/mL)
Candida albicans [13]
  IC50: 4500 nM
  MIC: 63.3 µM (≈ 18.8 µg/mL)
Aspergillus niger
  IC50: 100000 nM
Aspergillus flavus
  IC50: > 169000 nM
Aspergillus fumigatus [14]
  IC50: 13300 nM
  MIC: 84.5 µM (≈ 25 µg/mL)
Aspergillus fumigatus [15]
  IC50: 10000 nM
  MIC: 84.5 µM (≈ 25 µg/mL)
